Results on 7 compounds are retold here after ChEMBL document CHEMBL5113407, “Identification and development of a series of disubstituted piperazines for the treatment of Chagas disease” (Eur J Med Chem, 2022).

Series [1] can be described thus: Intrinsic clearance in mouse liver microsomes. The format is ADME, Microsome.
In series [2] the test system is Trypanosoma cruzi. The experiment in a line: Antitrypanosomal activity against intracellularTrypanosoma cruzi amastigote. The format is functional, organism-based. An outline of the steps:
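Intracellular T. cruzi amastigote assay; potency expressed as pEC50 from at least three independent replicates, SD ≤0.2.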

Series [3] can be described thus: Kinetic solubility of compound. In kind it is physicochemical. The following applies: read-out: Kinetic_solubility. A digest of the protocol:
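Kinetic solubility read by charged aerosol detection (CAD).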

Series [4] deals with Trypanosoma cruzi. The series is described as follows: Antitrypanosomal activity against Trypanosoma cruzi infected in mouse assessed as decrease in parasite level at 50 mg/kg twice daily for 5 days cotreated with 1-ABT. In kind it is functional, organism-based. Particulars: time 5.0 day. An outline of the steps:
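Acute infection mouse model; drug given twice daily for 5 days from day 14 post-infection, with 1-ABT 50 mg/kg given 30 min before each dose. Vehicle controls dosed b.i.d. at 10 mL/kg. Whole-body bioluminescence imaging, dorsal and ventral, quantified as total flux (p/s). Cyclophosphamide 200 mg/kg i.p. on days 28, 32 and 36 post-infection to detect relapse. Blood sampled on days 1 and 5 (n = 3).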

A short description of series [5]: Inhibition of Trypanosoma cruzi CYP51.

Converted amounts (≈) assume the structure as drawn. The source made the active and inactive calls. The rule behind the calls is not given here.

In the case of `Cc1ccc(S(=O)(=O)Nc2ccc(CN(C)[C@@H]3CCN(C(=O)c4cccc(Cl)c4)C3)cc2)cc1`, in series [1], the CLint was greater than 50 mL/min/g. In the series on Trypanosoma cruzi [2], `COc1ccc(S(=O)(=O)Nc2ccc(Cn3cc4c(n3)CN(C(=O)c3cccc(Cl)c3)C4)cc2)cc1` gave an EC50 of 12.6 µM.

For the compound `Cc1ccc(S(=O)(=O)Nc2ccc(CN(C)[C@H]3CCN(C(=O)c4cccc(Cl)c4)C3)cc2)cc1`, the CLint in series [1] is greater than 50 mL/min/g. With `Cc1ccc(S(=O)(=O)Nc2ccc(CN3CCN(C(=O)c4cccc(C#N)c4)CC3)cc2)cc1`, in the series with Trypanosoma cruzi [2], a half-maximal response (EC50) required 0.398 µM. `Cc1ccc(S(=O)(=O)Nc2ccc(CN3CCN(C(=O)c4cc(=O)c5ccccc5n4C)CC3)cc2)cc1` had an EC50 in the series with Trypanosoma cruzi [2] of 3.98 µM. Moreover, the solubility kinetic in series [3] is 29 µM (≈ 15.4 µg/mL). In series [1], this compound gave a CLint greater than 50 mL/min/g. For the compound `Cc1ccc(S(=O)(=O)Nc2ccc(CN3CCN(C(=O)c4cccc(Cl)c4)CC3)cc2)cc1`, the result in the series with Trypanosoma cruzi [4] was Active. The same compound came in with a negative-log IC50 (pIC50) in series [5] of 4.7. In series [1], this compound had a CLint greater than 50 mL/min/g. On to `Cc1ccc(S(=O)(=O)Nc2ccc(CN3CCN(C(=O)Cc4coc5ccccc45)CC3)cc2)cc1`, for which the EC50 with Trypanosoma cruzi [2] is 6.31 µM.
